Reference: ChEMBL document CHEMBL1129296, “Cardioselective antiischemic ATP-sensitive potassium channel openers. 4. Structure-activity studies on benzopyranylcyanoguanidines: replacement of the benzopyran portion” (J Med Chem, 1996)

Tests used:
Type in all cases: functional
[1] = Ratio between Antiischemic potency to Vasorelaxant potency
Summary of the method: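 Cardioselectivity was taken as the ratio of two values. The first is the EC25 for a 25% increase in time to contracture, in globally ischemic isolated perfused rat hearts. The second is the IC50 for relaxation of methoxamine-contracted rat aorta.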

Rattus norvegicus [2] = species on record: Rattus norvegicus; assay: Vasorelaxant potency was determined for inhibition of methoxamine contracted rat aorta.
Summary of the method: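 Vasorelaxation was measured in rat aorta precontracted with methoxamine. IC50 is the concentration giving relaxation of the contraction.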

Rattus norvegicus [3] = species on record: Rattus norvegicus; assay: Antiischemic potency was determined for increase in time to contracture by 25% in globally ischemic rat hearts.
Summary of the method: (§1)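 Isolated rat hearts were perfused, then subjected to total global ischemia. Contracture onset was taken as the time for end diastolic pressure to rise 5 mmHg above baseline. EC25 is the concentration that raises time to contracture by 25%.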

Rattus norvegicus [4] = species on record: Rattus norvegicus; assay: Antiischemic potency was determined at 10 uM for increase in time to contracture by 25% in globally ischemic rat hearts.
Rattus norvegicus [5] = species on record: Rattus norvegicus; assay: Antiischemic potency for increase in time to contracture by 25% in globally ischemic rat hearts.; summary of the method: as §1

| Compound | Ratio [1] | IC50 (Rattus norvegicus [2]) [µM] | EC25 (Rattus norvegicus [3]) [µM] | Increase in time to contracture (Rattus norvegicus [4]) [%] | Inhibition (Rattus norvegicus [5]) [%] |
| --- | --- | --- | --- | --- | --- |
| CC(C)(C)c1ccc(C#N)cc1NC(=O)Nc1cnccn1 | 0.77 | 15.3 | 11.9 |  |  |
| CC(C)(C)c1ccc(C#N)cc1/N=C(/NC#N)Nc1cccnc1 |  | 1.2 |  | 16 |  |
| CC(C)(C)c1ccc(C#N)cc1NC(=O)Nc1cncnc1 |  | 12.4 |  | 2 |  |
| CC(C)(C)c1ccc(C#N)cc1NC(=O)Nc1cccnc1 | 1.2 | 25.7 | 29.7 | 25 |  |
| CC1(C)CCN(C(=O)Nc2ccccc2)c2cc(C#N)ccc21 | 3.9 | 6.7 | 26 |  |  |
| CC1(C)CN(C(=O)Nc2cccnc2)c2cc(C#N)ccc21 | 18.8 | 1.5 | 28.3 |  |  |
| Cc1ccc(S(=O)(=O)Nc2ccc(C#N)cc2NC(=O)Nc2cccnc2)cc1 |  | > 100 |  |  | 0 |
| CC1(C)CC(NC(=O)Nc2ccccc2)c2cc(C#N)ccc21 (centres undefined) | 7.2 | 1.3 | 9.4 |  |  |
| N#Cc1ccc(Oc2ccccc2)c(NC(=O)Nc2cccnc2)c1 |  | 1 | 2 |  |  |
| CC(C)(C)c1ccc(C#N)cc1NC(=O)Nc1ccc(Cl)nc1 | 12 | 1.6 | 19.2 |  |  |
| CC(C)(C)c1ccc(C#N)cc1NC(=O)Nc1ccncc1 |  | 7.8 |  | 14 |  |
| N#Cc1ccc(-c2ccccc2)c(NC(=O)Nc2cccnc2)c1 |  | 22.8 | 12 |  |  |
| CC(C)(C)c1ccc(C#N)cc1NC(=O)Nc1ccccc1 | 19.9 | 1.7 | 33.8 |  |  |
| CC(C)(C)c1ccc(C#N)cc1NC(=O)Nc1ccccn1 |  | 25.7 |  | 25 |  |
| CC1(C)Oc2ccc(C#N)cc2[C@@H](/N=C(\NC#N)Nc2ccccc2)[C@@H]1O | 7.9 | 1.4 | 11 |  |  |
